By bioavailability is commonly meant the share of a dose that reaches the circulation, judged against a reference dose that is usually intravenous. High values mean much systemic uptake, low ones little systemic uptake. The Ki is a dissociation constant, usually derived from enzyme kinetics or from competition with a known ligand. High values mean weaker binding, low ones tighter binding. As a reminder, the half-life is the time needed for the level to fall by half in the phase considered.

Consider nine molecules from ChEMBL document CHEMBL1926610, “Design and synthesis of pyridone inhibitors of non-nucleoside reverse transcriptase” (Bioorg Med Chem Lett, 2011).

Each structure is given as a SMILES string.

Data set [1] in a line: Plasma clearance in Sprague-Dawley rat at 10 mg/kg, po and 2 mg/kg, iv. The class given is ADME, organism-based. The essentials: (§1)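 Sprague Dawley rats given iv dose 2 mpk as a DMSO solution via indwelling jugular vein cannula, and p.o. dose 10 mpk as aqueous methylcellulose (methocel) suspension. Plasma levels by LC-MS; absolute oral bioavailability from comparison of mean plasma AUC. Average of at least 2 rats.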

The nature of data set [2]: Oral bioavailability in Sprague-Dawley rat at 10 mg/kg. Format: ADME, organism-based. The note with it: in vivo. Summed up: as §1
Data set [3] relates to Human immunodeficiency virus. Nature of the data set: Antiviral activity against Human immunodeficiency virus expressing wild type RT infected in human MT4 cells by p24 antigen assay in the presence of 10% FBS. The note with it: Human immunodeficiency virus 1, MT4; read-out: CIC95. The class given is functional. The essentials:
(§2)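 CIC95 = concentration at which spread of virus is inhibited by >95% in MT-4 human T-lymphoid cells in RPMI 1640 medium containing either 10% FBS or 50% normal human serum (to assess protein binding). Geometric mean of at least 2 determinations.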

Data set [4] concerns Human immunodeficiency virus. Briefly: Antiviral activity against Human immunodeficiency virus expressing wild type RT infected in human MT4 cells by p24 antigen assay in the presence of 50% normal human serum. Format: functional. The note with it: Human immunodeficiency virus 1, MT4; read-out: CIC95. The essentials: as §2
Data set [5] addresses Human immunodeficiency virus type 1 reverse transcriptase (Human immunodeficiency virus 1, UniProt Q72547, Y181C). Briefly: Inhibition of Human immunodeficiency virus reverse transcriptase Y181C mutant by SPA assay. The essentials:
(§3)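 Scintillation proximity assay (SPA) of mutant RT enzyme inhibition. Values are geometric means of at least two determinations.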

Data set [6] concerns the target Human immunodeficiency virus type 1 reverse transcriptase (Human immunodeficiency virus 1, UniProt Q72547, K103N). Briefly: Inhibition of Human immunodeficiency virus reverse transcriptase K103N mutant by SPA assay. Summed up:
as §3

The subject of data set [7] is MT4. Briefly: Cytotoxicity against human MT4 cells up to 8.3 uM. Format: cell-based. The essentials:
(§4)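 Cytotoxicity in MT-4 human T-lymphoid cells run alongside the cell culture antiviral assay (RPMI 1640, 10% FBS or 50% NHS), tested up to the assay upper limit of 8.3 μM.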

Data set [8] in a line: Inhibition of Human immunodeficiency virus wild type reverse transcriptase by SPA assay. Summed up:
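Wild-type HIV RT enzyme inhibition measured in a standard SPA assay. Values are geometric mean of at least two determinations.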

Data set [9] deals with Human immunodeficiency virus. Briefly: Antiviral activity against Human immunodeficiency virus expressing RT K103N mutant infected in human MT4 cells by p24 antigen assay in the presence of 10% FBS. The note with it: Human immunodeficiency virus 1, MT4; read-out: CIC95. The class given is functional. The essentials:
(§5)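 Spread assay in MT-4 human T-lymphoid cells in RPMI 1640 with 10% FBS. CIC95 is the concentration inhibiting viral spread by >95%, reported as the geometric mean of at least 2 determinations. Cytotoxicity was checked up to 8.3 μM.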

The nature of data set [10]: Volume of distribution in Sprague-Dawley rat at 10 mg/kg, po and 2 mg/kg, iv. The class given is ADME, organism-based. The note with it: in vivo. Summed up: as §1
In data set [11] the test system is Human immunodeficiency virus. Nature of the data set: Antiviral activity against Human immunodeficiency virus expressing RT K103N/Y181C double mutant infected in human MT4 cells by p24 antigen assay in the presence of 10% FBS. Format: functional. The note with it: Human immunodeficiency virus 1, MT4; read-out: CIC95. The essentials:
as §5

Data set [12] concerns Rattus norvegicus. Nature of the data set: Dose normalized AUC in Sprague-Dawley rat at 10 mg/kg, po. The class given is ADME, organism-based. Further details: dose 10 mg/kg, route oral. The note with it: in vivo. Summed up: as §1
Data set [13] can be described thus: Volume of distribution in Sprague-Dawley rat at 1 mg/kg, iv. Format: ADME, organism-based. The arrangement: dose 1 mg/kg, route intravenous. The note with it: in vivo. The essentials:
(§6)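 Sprague Dawley rats dosed iv at 1 mpk in DMSO via indwelling jugular vein cannula, no oral arm. Plasma concentrations by LC-MS.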

Data set [14] is described as follows: Plasma clearance in Sprague-Dawley rat at 1 mg/kg, iv. Further details: dose 1 mg/kg, route intravenous. Format: ADME, organism-based. The essentials:
as §6

Data set [15] is described as follows: Half life in Sprague-Dawley rat at 1 mg/kg, iv. Format: ADME, organism-based. The arrangement: dose 1 mg/kg, route intravenous. The following applies: in vivo. Summed up:
as §6

Data set [16] in a line: Plasma protein binding in human. The class given is ADME, cell-free. The following applies: read-out: PPB (converted).
Data set [17] concerns Human immunodeficiency virus. Briefly: Antiviral activity against Human immunodeficiency virus expressing RT K103N/Y181C double mutant infected in human MT4 cells by p24 antigen assay in the presence of 10% FBS relative to MK-4965. Format: functional.
For data set [18], the system named is MT4. Briefly: Cytotoxicity against human MT4 cells. Format: cell-based. Summed up: as §4
Data set [19] has as its system Human immunodeficiency virus. Briefly: Antiviral activity against Human immunodeficiency virus expressing RT Y181C mutant infected in human MT4 cells by p24 antigen assay in the presence of 10% FBS. The note with it: Human immunodeficiency virus 1, MT4; read-out: CIC95. Format: functional. Summed up: as §5
The nature of data set [20]: Half life in Sprague-Dawley rat at 10 mg/kg, po and 2 mg/kg, iv. The following applies: in vivo. Format: ADME, organism-based. The essentials: as §1
Data set [21] concerns Human immunodeficiency virus. Briefly: Antiviral activity against Human immunodeficiency virus expressing RT K103N/Y181C double mutant infected in human MT4 cells by p24 antigen assay in the presence of 50% normal human serum. Format: functional. The note with it: Human immunodeficiency virus 1, MT4; read-out: CIC95. Summed up:
(§7)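 MT-4 human T-lymphoid cells were kept in RPMI 1640 containing 50% normal human serum to assess protein binding. Readout is CIC95, the concentration blocking >95% of virus spread. Values are geometric means of at least 2 determinations.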

Data set [22] concerns Human immunodeficiency virus. Nature of the data set: Antiviral activity against Human immunodeficiency virus expressing RT K103N mutant infected in human MT4 cells by p24 antigen assay in the presence of 50% normal human serum. Format: functional. The note with it: Human immunodeficiency virus 1, MT4; read-out: CIC95. The essentials:
as §7

In data set [23] the test system is Human immunodeficiency virus. Nature of the data set: Antiviral activity against Human immunodeficiency virus expressing wild type RT infected in human MT4 cells by p24 antigen assay in the presence of 50% normal human serum relative to UK-453061. Format: functional.
The test system of data set [24] is Human immunodeficiency virus. Briefly: Antiviral activity against Human immunodeficiency virus expressing RT Y181C mutant infected in human MT4 cells by p24 antigen assay in the presence of 50% normal human serum. Format: functional. The following applies: Human immunodeficiency virus 1, MT4; read-out: CIC95. The essentials:
as §7

Data set [25] relates to Human immunodeficiency virus. Briefly: Antiviral activity against Human immunodeficiency virus expressing wild type RT infected in human MT4 cells by p24 antigen assay in the presence of 50% normal human serum relative to MK-4965. The class given is functional.
Data set [26] relates to Human immunodeficiency virus. Briefly: Antiviral activity against Human immunodeficiency virus expressing wild type RT infected in human MT4 cells by p24 antigen assay in the presence of 50% normal human serum relative to TMC-278. The class given is functional.

`Cc1ccn(Cc2n[nH]c3ncccc23)c(=O)c1Oc1cc(Cl)cc(C#N)c1`: the clearance in data set [1] is 11 mL/min/kg. In data set [2], this molecule came in with a bioavailability of 8.5%. Also, the IC95 in [3] amounted to 3.6 nM; in data set [4] it was 12 nM; in [9], 10 nM; in data set [11], 31 nM. For the same molecule, the Ki was 3.1 nM in data set [5], 3.7 nM in data set [6] and 2.5 nM in [8]. Moreover, the Activity entry in data set [7] is given as “Non-toxic”. The same molecule returned a Vd in data set [10] of 3.7 L/kg. Further, the AUC/dose in [12] is 0.31 µM·h.

Turning to `Cc1ccn(CCc2n[nH]c3ncccc23)c(=O)c1Oc1cc(Cl)cc(C#N)c1`, in data set [13], the Vd is 0.6 L/kg. In [14], the clearance came out at 31 mL/min/kg. Also, the IC95 in data set [3] was determined as 248 nM; in data set [4] it was 611 nM; in data set [9], 447 nM. In addition, the Ki came out at 51 nM in [5], 58 nM in data set [6] and 25 nM in data set [8]. The Activity result in [7] is “Non-toxic”. For the same molecule, the half-life in [15] is 0.75 h.

As for `N#Cc1cc(Cl)cc(Oc2c(Cl)ccn(Cc3n[nH]c4ncccc34)c2=O)c1`, in data set [1], the clearance is 12 mL/min/kg. For the same molecule, the fraction unbound in [16] was 0.033. Further, the “fold change (FC)” value came to 10 in data set [17], 4 in [23], 4 in data set [25] and 4 in [26]. Also, the Activity entry in data set [18] and in [7] was “Non-toxic” each time. The IC95 in [19] was 7.8 nM; in data set [3], 2.4 nM; in [21], 69 nM; in data set [4], 7.7 nM; in data set [22], 12 nM; in data set [24], 20 nM. Moreover, the values for the IC95 in data set [9] and in data set [11] were 2.9 nM and 7 nM, respectively. In data set [2], this molecule had a bioavailability of 57%. In addition, in [20], the half-life was 4 h. Further, the results for the Ki in data set [5], in data set [6] and in data set [8] were 1 nM, 1.5 nM and 0.77 nM, respectively. The same molecule yielded a Vd in data set [10] of 2 L/kg. For the same molecule, in data set [12], the AUC/dose worked out at 1.6 µM·h.

As for `N#Cc1cc(Cl)cc(Oc2c(Cl)c(Cl)cn(Cc3n[nH]c4ncccc34)c2=O)c1`, the clearance in [1] is 27 mL/min/kg. Moreover, the IC95 in data set [19] came to 15 nM; in data set [3], 4.6 nM; in data set [4] it was 15 nM; in data set [9], 11 nM; in data set [11], 31 nM. The bioavailability in [2] came out at 0%. In [20], this molecule gave a half-life of 19 h. In addition, the inhibitory constant (Ki) in [5] is 1.3 nM; in [6], 1.6 nM; in data set [8], 1 nM. For the same molecule, the Activity result in data set [7] is “Non-toxic”. The molecule further came in with a Vd in data set [10] of 27 L/kg. The molecule also came in with an AUC/dose in data set [12] of 0 µM·h.

For the molecule `N#Cc1cc(Cl)cc(Oc2c(Cl)ccn(Cc3n[nH]c4nc(N)ccc34)c2=O)c1`, the clearance in data set [1] was 12 mL/min/kg. Moreover, the IC95 in data set [19] came out at 63 nM; in data set [3], 1.9 nM; in data set [4], 11 nM; in data set [9], 7.1 nM; in [11], 30 nM. In data set [2], the bioavailability was determined as 6%. Further, in data set [20], the half-life was 1.4 h. The results for the Ki in [5], in data set [6] and in [8] were 1.8 nM, 2.1 nM and 1.3 nM, respectively. Also, the Activity result in data set [7] is given as “Non-toxic”. For the same molecule, the Vd in [10] came to 0.8 L/kg. For the same molecule, the AUC/dose in data set [12] stood at 0.15 µM·h.

As for `N#Cc1cc(Cl)cc(Oc2cc(Cc3n[nH]c4ncccc34)ccc2Cl)c1`, the IC95 came out at 22 nM in data set [3] and 211 nM in data set [9]. In addition, the Ki in data set [5] stood at 0.51 nM; in [6], 0.48 nM; in [8] it was 0.24 nM.

With `N#Cc1cc(Cl)cc(Oc2cc(OCc3n[nH]c4nc(N)ccc34)ccc2Cl)c1`, the fraction unbound in data set [16] is 0.035. In addition, the Activity entry in [18] and in data set [7] was “Non-toxic” in each case. Besides, the IC95 was determined as 27 nM in data set [19]; 5 nM in data set [3]; 589 nM in data set [21]; 26 nM in data set [4]; 54 nM in data set [22]; 175 nM in data set [24]. The values for the IC95 in [9] and in data set [11] were 12 nM and 73 nM, respectively. In [8], this molecule registered an inhibition constant Ki of 0.2 nM.

Take `CCc1nn(CCO)c(CC)c1Oc1cc(C#N)cc(C#N)c1` [LERSIVIRINE]: the fraction unbound in [16] was 0.49. Besides, the Activity result in [18] is “Non-toxic”. For the same molecule, the IC95 in data set [21] turned out to be 100 nM; in data set [4], 40 nM; in [22] it was 70 nM; in data set [24] it was 68 nM.

On to `Cc1cc(/C=C/C#N)cc(C)c1Nc1ccnc(Nc2ccc(C#N)cc2)n1` [RILPIVIRINE], for which the fraction unbound in data set [16] is 0.003. Besides, the Activity result in data set [18] is given as “Non-toxic”. Further, the IC95 in data set [21] worked out at 311 nM; in data set [4], 36 nM; in data set [22], 46 nM; in data set [24], 104 nM.
